In ChEMBL document CHEMBL1128507, “Design and synthesis of potent retinoid X receptor selective ligands that induce apoptosis in leukemia cells” (J Med Chem, 1995):
pEC50, pKd: −log10 of the molar value.

Key:
[1] = molecular target: T1, Retinoic acid receptor RXR-beta (Mus musculus, UniProt P28704); test: Ability to activate gene expression at Retinoic acid receptor RXR-beta was evaluated in a cotransfection assay.
T1 sequence (P28704 whole entry): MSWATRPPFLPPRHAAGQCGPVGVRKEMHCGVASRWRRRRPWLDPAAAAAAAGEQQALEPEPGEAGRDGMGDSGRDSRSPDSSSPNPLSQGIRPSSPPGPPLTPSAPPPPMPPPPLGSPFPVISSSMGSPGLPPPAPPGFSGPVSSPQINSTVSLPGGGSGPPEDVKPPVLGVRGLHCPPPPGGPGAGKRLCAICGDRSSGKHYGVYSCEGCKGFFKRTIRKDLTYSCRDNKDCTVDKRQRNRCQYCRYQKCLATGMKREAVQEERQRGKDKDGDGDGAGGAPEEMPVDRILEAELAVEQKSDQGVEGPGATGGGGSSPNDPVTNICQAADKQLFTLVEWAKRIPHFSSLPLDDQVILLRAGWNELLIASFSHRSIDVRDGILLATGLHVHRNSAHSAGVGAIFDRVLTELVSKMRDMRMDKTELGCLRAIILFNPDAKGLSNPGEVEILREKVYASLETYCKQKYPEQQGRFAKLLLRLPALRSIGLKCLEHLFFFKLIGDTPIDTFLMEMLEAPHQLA

[2] = molecular target: T2, Retinoic acid receptor RXR-gamma (Mus musculus, UniProt P28705); test: Ability to activate gene expression at Retinoic acid receptor RXR-gamma was evaluated in a cotransfection assay.
T2 sequence (P28705 whole entry): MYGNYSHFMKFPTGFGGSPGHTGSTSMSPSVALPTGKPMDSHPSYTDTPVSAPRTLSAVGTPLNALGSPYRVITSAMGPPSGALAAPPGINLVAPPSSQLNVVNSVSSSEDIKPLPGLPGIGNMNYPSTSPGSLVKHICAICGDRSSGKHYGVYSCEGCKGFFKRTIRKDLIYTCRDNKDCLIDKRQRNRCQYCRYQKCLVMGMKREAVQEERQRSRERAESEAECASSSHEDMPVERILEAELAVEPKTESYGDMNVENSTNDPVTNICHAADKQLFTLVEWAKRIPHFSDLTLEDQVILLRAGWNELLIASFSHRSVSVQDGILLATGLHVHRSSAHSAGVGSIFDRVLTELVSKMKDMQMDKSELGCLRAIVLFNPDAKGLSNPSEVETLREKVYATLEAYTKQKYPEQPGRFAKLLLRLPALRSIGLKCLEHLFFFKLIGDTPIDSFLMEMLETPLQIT
Procedure, shortened: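 CV-1 cells cotransfected with the RXR-gamma receptor, using an automated 96-well format. Values are either one experiment in triplicate or the mean ± SEM of at least two experiments, each in triplicate.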

[3] = molecular target: T3, Retinoic acid receptor RXR-alpha (Homo sapiens, UniProt P19793); test: Ability to bind directly to Retinoic acid receptor RXR-alpha was evaluated in a competitive binding assay.
T3 sequence (P19793 whole entry): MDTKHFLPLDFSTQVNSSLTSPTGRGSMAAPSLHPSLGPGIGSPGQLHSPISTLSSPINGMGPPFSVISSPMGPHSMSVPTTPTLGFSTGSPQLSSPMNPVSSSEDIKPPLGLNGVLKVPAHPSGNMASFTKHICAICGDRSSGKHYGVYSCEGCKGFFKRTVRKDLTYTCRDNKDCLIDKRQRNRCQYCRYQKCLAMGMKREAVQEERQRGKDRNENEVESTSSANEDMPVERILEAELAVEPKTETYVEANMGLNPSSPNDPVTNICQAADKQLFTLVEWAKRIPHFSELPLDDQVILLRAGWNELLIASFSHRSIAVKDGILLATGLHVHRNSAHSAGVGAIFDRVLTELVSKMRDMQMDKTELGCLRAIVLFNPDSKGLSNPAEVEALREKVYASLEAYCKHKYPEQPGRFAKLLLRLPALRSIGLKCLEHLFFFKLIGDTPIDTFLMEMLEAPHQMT

[4] = molecular target: T3, Retinoic acid receptor RXR-alpha; test: Ability to activate gene expression at Retinoic acid receptor RXR-alpha was evaluated in a cotransfection assay.
[5] = molecular target: T2, Retinoic acid receptor RXR-gamma; test: Binding affinity to Retinoic acid receptor RXR-gamma was evaluated in a competitive binding assay.
Procedure, shortened: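 Receptor from baculovirus. Competition binding used [3H]-9-cis-RA as the radioligand for RXRs. Kd was calculated with the Cheng-Prussof equation. Values are mean ± SEM of about three experiments, or a single experiment in triplicate.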

[6] = molecular target: T1, Retinoic acid receptor RXR-beta; test: Binding affinity to Retinoic acid receptor RXR-beta was determined in a competitive binding assay.

pEC50 [1] | pEC50 [2] | pKd [3] | pEC50 [4] | pKd [5] | pKd [6] | Compound
6.51 | 6.47 | 6.96 | 6.33 | 6.70 | 6.82 | Cc1cc2c(cc1C(C)c1ccc(C(=O)O)cc1)C(C)(C)CCC2(C)C (configuration not stated)
7.17 | 7.33 | 6.17 | 7.29 | 6.26 | 6.72 | Cc1cc2c(cc1C1(c3ccc(C(=O)O)cc3)CO1)C(C)(C)CCC2(C)C (configuration not stated)
7.66 | 7.77 | 7.34 | 7.59 | 7.60 | 7.15 | Cc1cc2c(cc1C1(c3ccc(C(=O)O)cc3)CC1)C(C)(C)CCC2(C)C
6.11 | 6.22 | 5.94 | 5.92 | 5.76 | 6.07 | C=C(c1ccc(C(=O)O)cc1)c1cc2c(cc1C)C(C)(C)CCC2
5.72 | 6.19 | < 6.00 | 6.19 | < 6.00 | < 6.00 | Cc1cc2c(cc1C(C)(C)c1ccc(C(=O)O)cc1)C(C)(C)CCC2(C)C
6.89 | 6.62 | 7.30 | 6.52 | 6.82 | 6.80 | CC(C)=C(c1ccc(C(=O)O)cc1)c1cc2c(cc1C)C(C)(C)CCC2(C)C

The next lines start with the molecule.

Compound | pEC50 [1] | pEC50 [2] | pKd [3] | pEC50 [4] | pKd [5] | pKd [6]
Cc1cc2c(cc1Oc1ccc(C(=O)O)cc1)C(C)(C)CCC2(C)C | 5.72 | 6.37 | 6.28 | 6.00 | 6.35 | 6.11
Cc1cc2c(cc1C(=O)c1ccccc1C(=O)O)C(C)(C)CCC2(C)C | < 5.00 | < 5.00 | < 6.00 | < 5.00 | < 6.00 | < 6.00
C=C(c1ccc(C(=O)O)cc1)c1cc2c(cc1C)C(C)(C)C(C)C2(C)C (configuration not stated) | 6.55 | 6.30 | 6.75 | 6.52 | 6.55 | 6.54
C=C(c1ccc(C(=O)O)cc1)c1cc2c(cc1C)CCCC2(C)C | 5.62 | 5.59 | < 6.00 | 5.62 | < 6.00 | < 6.00
Cc1cc2c(cc1C(=O)c1cccc(C(=O)O)c1)C(C)(C)CCC2(C)C | < 5.00 | < 5.00 | < 6.00 | < 5.00 | < 6.00 | < 6.00
Cc1cc2c(cc1Cc1ccc(C(=O)O)cc1)C(C)(C)CCC2(C)C | 5.92 | 6.36 | < 6.00 | 6.34 | < 6.00 | < 6.00
